# Assay results from ChEMBL document CHEMBL4000255, “Discovery and Assessment of Atropisomers of (±)-Lesinurad” (ACS Med Chem Lett, 2017).
# pIC50: −log10 of the molar value. Where “and” joins values, the source holds several entries; their conditions need not be identical. Equal values may be shown once.
# Assays:
# [1] = target: T1, CYP2C9 (Homo sapiens, UniProt P11712); assay: Drug metabolism in human liver microsomes assessed as CYP2C9-mediated metabolism by measuring compound half life at 10 pmol/ml preincubated for 10 mins followed by NADPH addition measured after 10 mins by LC-MS/MS analysis; type: ADME
# T1 sequence (P11712 whole entry): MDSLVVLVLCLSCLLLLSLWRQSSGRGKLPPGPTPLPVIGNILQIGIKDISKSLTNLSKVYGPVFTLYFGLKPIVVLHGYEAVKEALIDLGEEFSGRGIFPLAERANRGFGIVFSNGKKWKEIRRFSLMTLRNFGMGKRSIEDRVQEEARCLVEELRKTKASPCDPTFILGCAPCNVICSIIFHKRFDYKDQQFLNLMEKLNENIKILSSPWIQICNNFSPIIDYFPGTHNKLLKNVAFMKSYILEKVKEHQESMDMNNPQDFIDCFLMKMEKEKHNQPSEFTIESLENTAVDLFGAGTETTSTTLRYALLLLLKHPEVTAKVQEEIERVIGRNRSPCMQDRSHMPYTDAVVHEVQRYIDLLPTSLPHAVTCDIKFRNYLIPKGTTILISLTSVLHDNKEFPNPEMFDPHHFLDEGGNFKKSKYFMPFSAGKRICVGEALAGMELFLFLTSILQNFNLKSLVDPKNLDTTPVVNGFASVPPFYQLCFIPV
# [2] = target: T1, CYP2C9; assay: Drug metabolism in human liver microsomes assessed as CYP2C9-mediated metabolism by measuring parent compound remaining at 10 pmol/ml after 60 mins in absence of NADPH by LC-MS/MS analysis; type: ADME; details: read-out: Stability
# [3] = target: T1, CYP2C9; assay: Drug metabolism in human liver microsomes assessed as CYP2C9-mediated metabolism by measuring parent compound remaining at 10 pmol/ml after 60 mins in presence of NADPH by LC-MS/MS analysis; type: ADME; details: read-out: Stability
# [4] = target: T2, Cytochrome P450 2C9 (Homo sapiens, UniProt P11712); assay: Drug metabolism in human liver microsomes assessed as CYP2C9-mediated metabolism by measuring compound intrinsic clearance at 10 pmol/ml preincubated for 10 mins followed by NADPH addition measured after 10 mins by LC-MS/MS analysis; type: ADME
# T2 sequence (P11712 whole entry): as above
# [5] = target: T1, CYP2C9; assay: (§1) Drug metabolism in human liver microsomes assessed as CYP2C9-mediated metabolism by measuring parent compound remaining at 250 pmol/ml after 60 mins in presence of NADPH by LC-MS/MS analysis; type: ADME; details: liver microsomes, read-out: Stability
# [6] = target: T2, Cytochrome P450 2C9; assay: as §1; type: ADME; details: microsomes, 1 h
# [7] = Drug metabolism in cynomolgus monkey assessed as (+)-Lesinurad level in urine at 2 mg/kg, iv administered as single bolus dose measured at 24 hrs post dose by LC-MS/MS analysis; type: ADME, organism-based, Macaca fascicularis; details: in vivo, read-out: Drug metabolism
# Procedure, shortened: (§2)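 Male cynomolgus monkeys received a single 2 mg/kg IV or 10 mg/kg PO dose. Plasma and urine were collected over time periods, and the two atropisomers were quantified separately. Urine values are the mean concentration over 0-24 h. Data are mean±SD, n=3.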
# [8] = Stability of the compound in DMSO at 80 degC for 4 days; type: physicochemical; details: 96 h
# [9] = target: Cytochrome P450 2C19 (Homo sapiens, UniProt P33261); assay: Inhibition of CYP2C19 (unknown origin); type: ADME
# Sequence of Cytochrome P450 2C19 (P33261 whole entry): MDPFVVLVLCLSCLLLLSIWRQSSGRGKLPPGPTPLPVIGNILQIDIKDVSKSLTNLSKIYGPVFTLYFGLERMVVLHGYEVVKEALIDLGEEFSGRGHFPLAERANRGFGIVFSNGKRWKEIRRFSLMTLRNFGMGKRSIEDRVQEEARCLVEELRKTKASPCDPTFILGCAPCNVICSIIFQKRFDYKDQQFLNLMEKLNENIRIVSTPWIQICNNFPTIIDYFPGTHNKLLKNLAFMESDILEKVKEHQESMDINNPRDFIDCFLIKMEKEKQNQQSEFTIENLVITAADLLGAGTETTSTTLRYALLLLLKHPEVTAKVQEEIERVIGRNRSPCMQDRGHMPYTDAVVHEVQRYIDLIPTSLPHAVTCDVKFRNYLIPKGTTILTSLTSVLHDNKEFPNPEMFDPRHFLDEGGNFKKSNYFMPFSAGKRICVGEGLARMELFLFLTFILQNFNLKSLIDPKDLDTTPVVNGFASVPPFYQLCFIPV
# [10] = test system: Plasma; assay: Stability in Sprague-Dawley rat plasma at 37 degC up to 2 hrs; type: ADME, cell-free
# [11] = Drug metabolism in cynomolgus monkey assessed as (-)-Lesinurad level in urine at 10 mg/kg, po administered as single dose via gavage measured at 24 hrs post dose by LC-MS/MS analysis; type: ADME, organism-based, Macaca fascicularis; details: in vivo, read-out: Drug metabolism; procedure, shortened: as §2
# [12] = target: Cytochrome P450 2D6 (Homo sapiens, UniProt P10635); assay: Inhibition of CYP2D6 (unknown origin); type: ADME
# Sequence of Cytochrome P450 2D6 (P10635 whole entry): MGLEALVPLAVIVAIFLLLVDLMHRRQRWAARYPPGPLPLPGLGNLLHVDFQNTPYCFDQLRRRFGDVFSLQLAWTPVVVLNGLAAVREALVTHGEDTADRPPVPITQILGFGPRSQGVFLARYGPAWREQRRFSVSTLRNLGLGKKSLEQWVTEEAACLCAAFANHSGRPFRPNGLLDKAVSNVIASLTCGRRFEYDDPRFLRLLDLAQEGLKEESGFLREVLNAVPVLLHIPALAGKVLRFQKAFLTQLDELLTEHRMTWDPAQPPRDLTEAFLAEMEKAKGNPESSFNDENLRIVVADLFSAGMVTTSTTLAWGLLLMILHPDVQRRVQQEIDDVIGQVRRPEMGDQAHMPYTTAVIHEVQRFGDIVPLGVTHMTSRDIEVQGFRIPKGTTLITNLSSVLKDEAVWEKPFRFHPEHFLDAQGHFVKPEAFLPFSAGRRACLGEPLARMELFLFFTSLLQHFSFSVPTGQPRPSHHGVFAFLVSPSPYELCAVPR
# [13] = Stability of the compound in solid state assessed as compound purity after 80 days; type: physicochemical; details: 1920 h
# [14] = test system: Cynomolgus monkey; assay: AUC (0 to infinity) in cynomolgus monkey at 10 mg/kg, po administered as single dose via gavage by LC-MS/MS analysis; type: ADME, organism-based, Macaca fascicularis; design: dose 10 mg/kg, route oral, time infinity; details: in vivo
# [15] = target: T3, Cytochrome P450 1A2 (Homo sapiens, UniProt P05177); assay: Inhibition of CYP1A2 (unknown origin); type: ADME
# T3 sequence (P05177 whole entry): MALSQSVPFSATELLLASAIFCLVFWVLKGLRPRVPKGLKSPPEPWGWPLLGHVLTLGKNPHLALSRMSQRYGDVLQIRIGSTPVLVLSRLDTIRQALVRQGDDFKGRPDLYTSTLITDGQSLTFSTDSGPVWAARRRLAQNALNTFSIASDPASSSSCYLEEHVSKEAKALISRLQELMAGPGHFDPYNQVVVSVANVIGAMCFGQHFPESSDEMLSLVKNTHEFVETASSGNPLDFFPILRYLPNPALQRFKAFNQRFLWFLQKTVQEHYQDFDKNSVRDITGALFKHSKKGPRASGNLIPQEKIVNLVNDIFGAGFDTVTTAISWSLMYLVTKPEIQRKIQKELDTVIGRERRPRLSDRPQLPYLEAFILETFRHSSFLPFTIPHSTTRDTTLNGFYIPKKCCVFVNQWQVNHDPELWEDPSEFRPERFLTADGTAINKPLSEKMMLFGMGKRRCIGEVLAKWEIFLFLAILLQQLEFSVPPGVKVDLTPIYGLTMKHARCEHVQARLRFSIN
# [16] = Drug metabolism in cynomolgus monkey assessed as (-)-Lesinurad level in urine at 2 mg/kg, iv administered as single bolus dose measured at 24 hrs post dose by LC-MS/MS analysis; type: ADME, organism-based, Macaca fascicularis; details: in vivo; procedure, shortened: as §2
# [17] = Drug recovery in cynomolgus monkey urine at 2 mg/kg, iv administered as single bolus dose measured at 24 hrs post dose by LC-MS/MS analysis; type: ADME, organism-based, Macaca fascicularis; details: read-out: Drug recovery; procedure, shortened: as §2
# [18] = Drug level in cynomolgus monkey urine at 2 mg/kg, iv administered as single bolus dose measured at 24 hrs post dose by LC-MS/MS analysis; type: ADME, organism-based, Macaca fascicularis; details: read-out: Drug uptake; procedure, shortened: as §2
# [19] = target: T2, Cytochrome P450 2C9; assay: Drug metabolism in human liver microsomes assessed as CYP2C9-mediated metabolism by measuring compound intrinsic clearance at 250 pmol/ml preincubated for 10 mins followed by NADPH addition measured after 10 mins by LC-MS/MS analysis; type: ADME
# [20] = target: T1, CYP2C9; assay: (§3) Drug metabolism in human liver microsomes assessed as CYP2C9-mediated metabolism by measuring parent compound remaining at 250 pmol/ml after 60 mins in absence of NADPH by LC-MS/MS analysis; type: ADME; details: liver microsomes, read-out: Stability
# [21] = target: T2, Cytochrome P450 2C9; assay: as §3; type: ADME; details: microsomes, 1 h
# [22] = Stability of the compound in ethanol at 37 degC for 4 days; type: physicochemical; details: 96 h
# [23] = Apparent plasma clearance in cynomolgus monkey at 2 mg/kg, iv administered as single bolus dose by LC-MS/MS analysis; type: ADME, organism-based, Macaca fascicularis; details: read-out: CL(app); procedure, shortened: as §2
# [24] = Stability of the compound in solid state assessed as racemization after 80 days; type: physicochemical; details: 1920 h
# [25] = target: Cytochrome P450 3A4 (Homo sapiens, UniProt P08684); assay: Inhibition of CYP3A4 (unknown origin); type: ADME
# Sequence of Cytochrome P450 3A4 (P08684 whole entry): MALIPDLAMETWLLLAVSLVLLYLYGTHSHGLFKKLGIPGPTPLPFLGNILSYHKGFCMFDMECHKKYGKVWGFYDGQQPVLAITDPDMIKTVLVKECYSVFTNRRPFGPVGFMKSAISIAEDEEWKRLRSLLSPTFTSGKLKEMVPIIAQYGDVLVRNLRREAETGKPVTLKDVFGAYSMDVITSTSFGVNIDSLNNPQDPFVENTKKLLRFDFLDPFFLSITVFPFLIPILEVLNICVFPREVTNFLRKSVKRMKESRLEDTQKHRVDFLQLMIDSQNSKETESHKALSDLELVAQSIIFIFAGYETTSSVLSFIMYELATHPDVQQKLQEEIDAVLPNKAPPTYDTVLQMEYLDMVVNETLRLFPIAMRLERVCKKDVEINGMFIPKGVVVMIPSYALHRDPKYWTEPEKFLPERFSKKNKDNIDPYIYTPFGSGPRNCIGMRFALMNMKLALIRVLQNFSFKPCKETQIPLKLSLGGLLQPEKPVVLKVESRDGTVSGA
# [26] = target: T2, Cytochrome P450 2C9; assay: Inhibition of CYP2C9 (unknown origin); type: ADME
# [27] = Drug metabolism in cynomolgus monkey assessed as (+)-Lesinurad level in urine at 10 mg/kg, po administered as single dose via gavage measured at 24 hrs post dose by LC-MS/MS analysis; type: ADME, organism-based, Macaca fascicularis; details: in vivo, read-out: Drug metabolism; procedure, shortened: as §2
# [28] = test system: Plasma; assay: Drug metabolism in Sprague-Dawley rat plasma assessed as (+)-Lesinurad formation at 2 mg/kg, iv administered as single bolus dose by LC-MS/MS analysis; type: ADME, organism-based; details: in vivo
# [29] = test system: Plasma; assay: Drug metabolism in Sprague-Dawley rat plasma assessed as (-)-Lesinurad formation at 10 mg/kg, po administered as single dose via gavage by LC-MS/MS analysis; type: ADME, organism-based; details: in vivo
# [30] = Drug level in cynomolgus monkey urine at 10 mg/kg, po administered as single dose via gavage measured at 24 hrs post dose by LC-MS/MS analysis; type: ADME, organism-based, Macaca fascicularis; details: in vivo, read-out: Drug uptake; procedure, shortened: as §2
# [31] = Apparent permeability from apical to basolateral side in MDCK cells expressing MDR1; type: ADME, cell-based, Canis lupus familiaris; details: dog
# [32] = Apparent permeability from basolateral to apical side in MDCK cells expressing MDR1; type: ADME, cell-based, Canis lupus familiaris; details: dog
# [33] = test system: Plasma; assay: Drug metabolism in Sprague-Dawley rat plasma assessed as (-)-Lesinurad formation at 2 mg/kg, iv administered as single bolus dose by LC-MS/MS analysis; type: ADME, organism-based; details: in vivo
# [34] = test system: Plasma; assay: Drug metabolism in Sprague-Dawley rat plasma assessed as (+)-Lesinurad formation at 10 mg/kg, po administered as single dose via gavage by LC-MS/MS analysis; type: ADME, organism-based; details: in vivo
# [35] = target: T2, Cytochrome P450 2C9; assay: Drug metabolism in human liver microsomes assessed as CYP2C9-mediated mono-oxidative metabolite formation at 250 pmol/ml preincubated for 10 mins followed by NADPH addition measured after 10 mins by LC-MS/MS analysis; type: ADME; details: 0.25 µM
# [36] = test system: Plasma; assay: Stability in human plasma at 37 degC up to 2 hrs; type: ADME, cell-free
# [37] = test system: Cynomolgus monkey; assay: (§4) AUC (0 to infinity) in cynomolgus monkey at 2 mg/kg, iv administered as single bolus dose by LC-MS/MS analysis; type: ADME, organism-based, Macaca fascicularis; design: dose 2 mg/kg, time infinity, route intravenous; details: in vivo
# [38] = as §4; type: ADME, organism-based, Macaca fascicularis; design: dose 2 mg/kg, time infinity, route intravenous; details: in vivo
# [39] = Drug recovery in cynomolgus monkey urine at 10 mg/kg, po administered as single dose via gavage measured at 24 hrs post dose by LC-MS/MS analysis; type: ADME, organism-based, Macaca fascicularis; details: read-out: Drug recovery; procedure, shortened: as §2
# [40] = target: T1, CYP2C9; assay: (§5) Drug metabolism in human liver microsomes assessed as CYP2C9-mediated metabolism by measuring compound half life at 250 pmol/ml preincubated for 10 mins followed by NADPH addition measured after 10 mins by LC-MS/MS analysis; type: ADME; details: liver microsomes
# [41] = target: T2, Cytochrome P450 2C9; assay: as §5; type: ADME; details: microsomes, 10 min
# [42] = target: Voltage-gated inwardly rectifying potassium channel KCNH2 (Homo sapiens, UniProt Q12809); assay: Inhibition of human ERG
# Sequence of Voltage-gated inwardly rectifying potassium channel KCNH2 (Q12809 whole entry): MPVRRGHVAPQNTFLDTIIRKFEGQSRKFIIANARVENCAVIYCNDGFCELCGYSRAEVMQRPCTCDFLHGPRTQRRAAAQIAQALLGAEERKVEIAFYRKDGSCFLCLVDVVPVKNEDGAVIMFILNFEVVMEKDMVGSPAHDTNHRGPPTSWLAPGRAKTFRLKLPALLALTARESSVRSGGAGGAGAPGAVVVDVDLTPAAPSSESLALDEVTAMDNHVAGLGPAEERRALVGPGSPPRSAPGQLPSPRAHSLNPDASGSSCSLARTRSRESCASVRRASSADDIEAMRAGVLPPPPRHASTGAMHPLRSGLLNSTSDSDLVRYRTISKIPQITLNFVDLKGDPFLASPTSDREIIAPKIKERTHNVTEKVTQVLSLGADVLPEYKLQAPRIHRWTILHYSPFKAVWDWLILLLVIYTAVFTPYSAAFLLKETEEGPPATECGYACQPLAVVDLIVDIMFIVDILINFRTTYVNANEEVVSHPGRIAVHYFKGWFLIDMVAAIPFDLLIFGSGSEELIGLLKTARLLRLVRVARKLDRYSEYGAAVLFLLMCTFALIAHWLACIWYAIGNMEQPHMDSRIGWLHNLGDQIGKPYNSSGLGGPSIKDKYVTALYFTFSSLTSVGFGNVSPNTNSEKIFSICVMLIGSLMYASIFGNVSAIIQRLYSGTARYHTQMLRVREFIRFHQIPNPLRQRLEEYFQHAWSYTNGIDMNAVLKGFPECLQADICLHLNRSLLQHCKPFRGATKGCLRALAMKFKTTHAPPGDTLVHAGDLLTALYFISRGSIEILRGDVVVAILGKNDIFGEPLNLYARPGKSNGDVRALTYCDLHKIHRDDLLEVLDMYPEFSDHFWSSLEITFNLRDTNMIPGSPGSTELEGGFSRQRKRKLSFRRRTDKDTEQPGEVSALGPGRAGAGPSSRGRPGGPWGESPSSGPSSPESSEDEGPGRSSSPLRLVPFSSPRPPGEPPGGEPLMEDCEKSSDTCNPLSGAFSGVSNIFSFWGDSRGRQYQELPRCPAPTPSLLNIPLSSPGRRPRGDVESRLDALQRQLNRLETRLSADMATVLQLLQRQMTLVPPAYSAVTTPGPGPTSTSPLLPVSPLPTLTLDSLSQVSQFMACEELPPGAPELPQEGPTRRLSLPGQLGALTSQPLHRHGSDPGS
compound,measurement,setting,value
O=C(O)Cc1ccccc1Nc1c(Cl)cccc1Cl [DICLOFENAC],half-life at 10 pmol/ml,[1],0.205 h
same,"remaining at 1 h, 10 pmol/ml",[2],112%
same,"remaining at 1 h, 10 pmol/ml",[3],3.3%
same,CLint,[4],5.6 µL/min/pmol
O=C(O)CSc1nnc(Br)n1-c1ccc(C2CC2)c2ccccc12 [LESINURAD],"remaining at 1 h, 250 pmol/ml",[5],61.8%
same,Stability,[6],74.9%
same,concentration,[7],2.8 µM
same,Stability,[8],Stable
same,pIC50,[9],4.21 and 4.97
same,Stability,[10],Stable
same,concentration,[11],153 µM
same,pIC50,[12],4.49 and 4.04 and < 4.00
same,Stability,[13],Stable
same,AUC,[14],83.9 µM·h and 37.3 µM·h
same,pIC50,[15],4.76 and 4.41 and 4.66
same,Drug metabolism,[16],5.4 µM
same,dose excreted at 24 h,[17],20%
same,concentration,"[18]; in vivo, 24 h",15.7 µM
same,concentration at 24 h,[18]; urine,16.3 µM
same,CLH,[19],0.04 µL/min/pmol and < 0.02 µL/min/pmol
same,"remaining at 1 h, 250 pmol/ml",[20],110%
same,Stability,[21],108.9%
same,Stability,[22],Stable
same,clearance,[23],3.3 mL/min/kg
same,Stability,[24],Stable
same,pIC50,[25],4.13 and 4.49 and 4.51
same,pIC50,[26],< 4.00 and 4.10 and 4.51
same,concentration,[27],38 µM
same,Drug metabolism,[28],Metabolite_Notdetected
same,Drug metabolism,[29],Metabolite_Notdetected
same,concentration,[30],120 µM and 47.8 µM
same,Papp A→B,[31]; MDCK-MDR1,1.34 ×10⁻⁶ cm/s
same,Papp,[31]; mdck,1.29 ucm/s and 1.26 ucm/s
same,Papp B→A,[32]; MDCK-MDR1,1.98 ×10⁻⁶ cm/s
same,Papp,[32]; mdck,1.84 ucm/s and 1.62 ucm/s
same,Drug metabolism,[33],Metabolite_Notdetected
same,Drug metabolism,[34],Metabolite_Notdetected
same,Drug metabolism,[35],Metabolite_Detected
same,Stability,[36],Stable
same,AUC,[37],19.2 µM·h
same,AUC(0-inf),[38],26.7 µM·h
same,dose excreted at 24 h,[39],20%
same,half-life at 250 pmol/ml,[40],1.5 h
same,t1/2,[41],> 2.42 h
same,pIC50,[42],< 4.52
